The source of these data is publication PMC6689428 (Biochimica et biophysica acta. Biomembranes, 2019).

Test [1] has as its system S. aureus USA300. The test is described as follows: Membrane depolarization, DiBAC4. The format is cell-based, Staphylococcus aureus. The following applies: S. aureus USA300, treated at 12.5 μM, DiBAC4(3) fluorescence; Triton X-100 (0.1%) positive control.
Test [2] concerns S. aureus USA300 biofilms. The test is described as follows: Disruption of 24 h established biofilms, XTT. To be noted: 24 h preformed S. aureus USA300 biofilms, 24 h treatment in TSB. It counts as cell-based, Staphylococcus aureus. The procedure, abridged:
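Exponential-phase TSB culture at 10^5 CFU/mL grew 24 h at 37°C to form biofilms. Plankton was removed with a PBS wash. Biofilms took 10× peptide diluted in fresh TSB for 24 h at 37°C, were washed, then got XTT in TSB for 2 h at 37°C. A450 was blanked on media plus XTT. Growth was expressed as % of untreated biofilm wells.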

The subject of test [3] is E. coli ATCC 25922 biofilms. The test is described as follows: Disruption of 24 h established biofilms, XTT. The format is cell-based, Escherichia coli. To be noted: 24 h preformed E. coli ATCC 25922 biofilms.
Test [4] concerns S. aureus USA300. The test is described as follows: Membrane permeation, propidium iodide. The format is cell-based, Staphylococcus aureus. To be noted: S. aureus USA300, peptides at 3.12 μM, 10 mM PBS, 37°C, read for 2 h. The procedure, abridged: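 Cells were suspended in 10 mM PBS at final OD600 ~0.1 with propidium iodide and serially diluted 10× peptide. They were held at 37°C shaking at 100 rpm. Fluorescence (ex 584/em 620 nm) was read every 5 min for 2 h. Plots used averages of duplicate experiments.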

A further test has as its system E. coli ML-35p. The test is described as follows: Outer and inner membrane permeabilization. The following applies: peptides at 6.25 μM, absorbance for 40 min. It counts as cell-based, Escherichia coli. The procedure, abridged:
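Cells came from a single colony grown overnight in TSB at 37°C and were washed three times in PBS. They were diluted to ~10^6 CFU/mL in PBS containing 0.3 mg/mL TSB. Peptide was 0 to 12.5 μM, with 30 μM nitrocefin or 2.5 mM ONPG per well. Absorbance at 490 and 420 nm was followed for 40 min at 37°C.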

For test [5], the system named is S. aureus USA300. The following applies: ref [10]; cited from earlier work.
The test system of a further test is E. coli. To be noted: ref [50], [10]; cited from earlier work.

For the molecule `CCCCCCCCCC(=O)N[C@@H](Cc1c[nH]c2ccccc12)C(=O)N[C@H](CC(N)=O)C(=O)N[C@@H](CC(=O)O)C(=O)N[C@@H]1C(=O)NCC(=O)N[C@@H](CCCN)C(=O)N[C@@H](CC(=O)O)C(=O)N[C@H](C)C(=O)N[C@@H](CC(=O)O)C(=O)NCC(=O)N[C@H](CO)C(=O)N[C@@H]([C@H](C)CC(=O)O)C(=O)N[C@@H](CC(=O)c2ccccc2N)C(=O)O[C@@H]1C` [daptomycin], the Membrane depolarization entry in the test on S. aureus USA300 [1] is “very weak”. Further, in test [2], the “Concentration that essentially eliminated biofilms” value turned out to be 6.25 µM. Take `CO[C@H]1/C=C/O[C@@]2(C)Oc3c(C)c(O)c4c(O)c(cc(O)c4c3C2=O)NC(=O)/C(C)=C\C=C\[C@H](C)[C@H](O)[C@@H](C)[C@@H](O)[C@@H](C)[C@H](OC(C)=O)[C@@H]1C` [rifamycin]: the Antibiofilm effect entry in test [3] is on record as “ineffective”. For `NC[C@H]1O[C@H](O[C@H]2[C@H](O)[C@@H](O[C@H]3O[C@H](CO)[C@@H](O)[C@H](N)[C@H]3O)[C@H](N)C[C@@H]2N)[C@H](N)C[C@@H]1O` [tobramycin], in the test with S. aureus USA300 [4], the “Membrane permeation (propidium iodide fluorescence)” value is “unable to damage bacterial membranes”.

For `CN[C@H](CC(C)C)C(=O)N[C@H]1C(=O)N[C@@H](CC(N)=O)C(=O)N[C@H]2C(=O)N[C@H]3C(=O)N[C@H](C(=O)N[C@H](C(=O)O)c4cc(O)cc(O)c4-c4cc3ccc4O)[C@H](O)c3ccc(c(Cl)c3)Oc3cc2cc(c3O[C@@H]2O[C@H](CO)[C@@H](O)[C@H](O)[C@H]2O[C@H]2C[C@](C)(N)[C@H](O)[C@H](C)O2)Oc2ccc(cc2Cl)[C@H]1O` [vancomycin], the “Outer membrane permeation (β-lactamase, nitrocefin)” value in the test on E. coli ML-35p is reported as “unable to”. For the molecule GFKRlVQRlKDFlRKLV-amide [GF-17d3], the “Activity against S. aureus USA300” value with S. aureus USA300 [5] is reported as “not active”. Moreover, the “Activity against E. coli in the presence of chymotrypsin” value with E. coli is given as “active”.
